For data set [1], the target named is T1, Diacylglycerol O-acyltransferase 1 (Rattus norvegicus, UniProt Q9ERM3).
T1 sequence (Q9ERM3 whole entry): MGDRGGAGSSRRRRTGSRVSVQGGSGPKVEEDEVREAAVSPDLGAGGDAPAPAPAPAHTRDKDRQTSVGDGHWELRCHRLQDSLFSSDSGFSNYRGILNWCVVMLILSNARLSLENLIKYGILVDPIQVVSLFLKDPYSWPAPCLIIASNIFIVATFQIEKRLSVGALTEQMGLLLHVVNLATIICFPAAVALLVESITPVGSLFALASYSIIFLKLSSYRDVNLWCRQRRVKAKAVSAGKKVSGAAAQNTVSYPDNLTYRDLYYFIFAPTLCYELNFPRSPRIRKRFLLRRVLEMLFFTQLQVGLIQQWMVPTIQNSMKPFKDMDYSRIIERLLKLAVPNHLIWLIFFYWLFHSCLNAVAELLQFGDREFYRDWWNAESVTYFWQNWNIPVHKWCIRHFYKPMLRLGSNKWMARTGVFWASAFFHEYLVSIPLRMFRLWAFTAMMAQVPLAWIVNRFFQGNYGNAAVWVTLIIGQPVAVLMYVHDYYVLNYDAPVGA
As to the kind of experiment: (§1) Inhibition of DGAT in rat liver microsomes. Further details: species or system Microsome. Put shortly: (§2)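 DGAT activity was measured in microsomes prepared from rat liver, using a modified version of Coleman's method. IC₅₀ values were determined.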
For orientation: Microsomes from liver hold many membrane-bound enzymes, among them those of drug oxidation.

The species entered for data set [2] is Mus musculus. As to the kind of experiment: Antiobesity activity in high fat diet-induced obese mouse assessed as decrease in retroperitoneal fat (reference value: 1.41 +/- 0.29 %). The class given is functional. Further details: scale not given: the % may be the effect or the level left. Put shortly:
(§3)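 In 6-week-old male diet-induced obese mice, HFD-fed and individually housed (23 °C ± 3 °C, 12-h light–dark, food and water ad libitum), total and retroperitoneal fat were weighed after 5 weeks of treatment. Values are given as (tissue weight/body weight) × 100 and compared with normal-diet and untreated HFD groups.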

The species named for data set [3] is Mus musculus. Description: Antiobesity activity in high fat diet-induced obese mouse assessed as decrease in abdominal and epididymal fat (reference value: 5.34 +/- […]). The class given is functional. Also noted: scale not given: the % may be the effect or the level left.
The species entered for data set [4] is Mus musculus. Description: Antiobesity activity in high fat diet-induced obese mouse assessed as decrease in total fat (reference value: 6.75 +/- 1.18 %). The class given is functional. Also noted: scale not given: the % may be the effect or the level left. Put shortly:
as §3

For data set [5], the species on record is Mus musculus. As to the kind of experiment: Antidyslipidemic activity in high fat diet-induced obese mouse assessed as increase in blood HDL-cholesterol level (reference value: 17.4 +/- 2.15 mg/dl). The class given is functional.
Data set [6] is filed under the species Mus musculus. Description: Antiobesity activity in high fat diet-induced obese mouse assessed as inhibition of body weight gain after 5 weeks (reference value: 52.9 +/- 1.20 g). The class given is functional.
Data set [7] is filed under the species Mus musculus. As to the kind of experiment: Antiobesity activity in high fat diet-induced obese mouse assessed as inhibition of body weight gain after 4 weeks (reference value: 49.9 +/- 1.24 g). In kind it is functional.
The species named for data set [8] is Mus musculus. Description: Antiobesity activity in high fat diet-induced obese mouse assessed as inhibition of body weight gain after 3 weeks (reference value: 45.9 +/- 2.29 g). In kind it is functional.
For data set [9], the species on record is Mus musculus. As to the kind of experiment: Antiobesity activity in high fat diet-induced obese mouse assessed as inhibition of body weight gain after 2 weeks (reference value: 37.8 +/- 3.55 g). The class given is functional.
Data set [10] is filed under the species Mus musculus. Description: Antiobesity activity in high fat diet-induced obese mouse assessed as inhibition of body weight gain after 1 week (reference value: 35.2 +/- 1.57 g). The class given is functional.
For data set [11], the species on record is Mus musculus. As to the kind of experiment: Antidyslipidemic activity in high fat diet-induced obese mouse assessed as decrease in blood LDL-cholesterol level (reference value: 119 +/- 14.3 mg/dl). In kind it is functional.
The species entered for data set [12] is Mus musculus. As to the kind of experiment: Antidyslipidemic activity in high fat diet-induced obese mouse assessed as decrease in total blood triglyceride level (reference value: 120 +/- 11.2 mg/dl). The class given is functional.
Data set [13] is filed under the species Mus musculus. As to the kind of experiment: Antidyslipidemic activity in high fat diet-induced obese mouse assessed as decrease in total blood cholesterol level (reference value: 160 +/- 13.9 mg/dl). In kind it is functional.
Data set [14] deals with T2, Diacylglycerol O-acyltransferase 1 (Rattus norvegicus) (UniProt Q9ERM3).
T2 sequence (whole entry): T1 sequence (Q9ERM3 whole entry)
The description is as §1. The settings on record: Microsome. A digest of the protocol: as §2

The test system of data set [15] is Mus musculus. Description: Antiobesity activity in high fat diet-induced obese mouse assessed as inhibition of body weight gain at 10 mg/kg after 5 weeks (reference value: 52.9 +/- 1.20 g). In kind it is functional.
Data set [16] relates to Mus musculus. Description: Antiobesity activity in high fat diet-induced obese mouse assessed as inhibition of body weight gain at 10 mg/kg after 4 weeks (reference value: 49.9 +/- 1.24 g). In kind it is functional.
For data set [17], the system named is Mus musculus. As to the kind of experiment: Antiobesity activity in high fat diet-induced obese mouse assessed as inhibition of body weight gain at 10 mg/kg after 3 weeks (reference value: 45.9 +/- 2.29 g). In kind it is functional.
Data set [18] relates to Mus musculus. Description: Antiobesity activity in high fat diet-induced obese mouse assessed as inhibition of body weight gain at 10 mg/kg after 2 weeks (reference value: 37.8 +/- 3.55 g). The class given is functional.
In data set [19] the test system is Mus musculus. As to the kind of experiment: Antiobesity activity in high fat diet-induced obese mouse assessed as inhibition of body weight gain at 10 mg/kg after 1 week (reference value: 35.2 +/- 1.57 g). In kind it is functional.
Data set [20] has as its system HepG2. Description: Cytotoxicity against human HepG2 cells assessed as cell viability after 48 hrs by MTT assay. The class given is cell-based. The conditions noted are these: hepg2, 48 h. Put shortly:
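HepG2 cells were kept in DMEM with 10% heat-inactivated FBS and 1% penicillin–streptomycin at 37 °C in 5% CO₂. Cells were seeded at 2 × 10⁴ per well, exposed to compound for 48 h, and viability was read by MTT as formazan absorbance at 560 nm.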
(Tetrazolium dyes change colour on reduction, which living cells bring about.)

Data set [21] deals with T3, Diacylglycerol O-acyltransferase 1 (Homo sapiens) (UniProt O75907).
T3 sequence (whole entry): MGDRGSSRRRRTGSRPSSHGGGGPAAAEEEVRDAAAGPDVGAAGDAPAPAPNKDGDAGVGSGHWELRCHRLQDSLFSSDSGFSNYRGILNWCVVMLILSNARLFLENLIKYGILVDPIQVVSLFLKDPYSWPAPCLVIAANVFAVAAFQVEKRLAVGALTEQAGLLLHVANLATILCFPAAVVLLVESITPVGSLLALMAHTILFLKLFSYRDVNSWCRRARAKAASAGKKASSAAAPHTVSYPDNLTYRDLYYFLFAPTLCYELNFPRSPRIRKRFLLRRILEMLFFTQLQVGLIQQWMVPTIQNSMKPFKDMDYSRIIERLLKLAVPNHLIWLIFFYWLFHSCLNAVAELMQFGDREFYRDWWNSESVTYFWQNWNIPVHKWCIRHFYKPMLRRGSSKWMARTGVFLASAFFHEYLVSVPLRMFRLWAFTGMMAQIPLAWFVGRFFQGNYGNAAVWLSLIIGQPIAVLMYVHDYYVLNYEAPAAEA
Description: Residual DGAT activity in human HepG2 cells using [14C]acetate as substrate assessed as formation of [14C]-triglyceride at 3 uM by chromatographic analysis relative to control.

The target in data set [22] is T3, Diacylglycerol O-acyltransferase 1 (Homo sapiens). As to the kind of experiment: Residual DGAT activity in human HepG2 cells using [14C]glycerol as substrate assessed as formation of [14C]-triglyceride at 3 uM by chromatographic analysis relative to control.
Data set [23] shares this target. As to the kind of experiment: Residual DGAT activity in human HepG2 cells using [14C]acetate as substrate assessed as formation of [14C]-triglyceride at 10 uM by chromatographic analysis relative to control.
Data set [24] has the same target. Description: Residual DGAT activity in human HepG2 cells using [14C]glycerol as substrate assessed as formation of [14C]-triglyceride at 10 uM by chromatographic analysis relative to control.

Data on 23 compounds can be found in ChEMBL document CHEMBL2203103, “Discovery of a novel series of benzimidazole derivatives as diacylglycerol acyltransferase inhibitors” (Bioorg Med Chem Lett, 2012).

Activity calls are given as the source filed them. The calls are words filed in the database; no cut-off is given here.

Consider `COC(=O)c1ccc2[nH]c(COc3ccc(C45CC6CC(CC(C6)C4)C5)cc3)nc2c1`, for which, in data set [1], half-maximal inhibition (IC50) was put at 23 µM.
The same measure, in the same setting: the value for `O=C(O)c1ccc2[nH]c(COc3ccc(C45CC6CC(CC(C6)C4)C5)cc3)nc2c1` was greater than 50 µM.
The same measure, in the same setting: next, `NC(=O)c1ccc2nc(COc3ccc(C45CC6CC(CC(C6)C4)C5)cc3)[nH]c2c1`: greater than 50 µM.
Still for that read-out and setting: next, `CC1(C)Oc2ncnc(N)c2N=C1c1ccc([C@H]2CC[C@H](CC(=O)O)CC2)cc1`: 3.1 µM.
Consider `CCCCCCCCCCC[C@@H](C[C@@H]1OC(=O)[C@H]1CCCCCC)OC(=O)[C@H](CC(C)C)NC=O` [ORLISTAT], for which the Activity is 0.75% in [2]; 2.45% in [3]; 3.2% in data set [4]; 30.3 mg/dL in data set [5]; 41.2 g in data set [6]; 40 g in data set [7]. Further, the Activity in data set [8] was found to be 39.1 g; in data set [9] it was 37.4 g; in data set [10], 33.6 g; in data set [11] it was 20.5 mg/dL; in [12], 40.8 mg/dL; in [13], 53.8 mg/dL.
Take `Cc1ccc(CNC(=O)c2ccc3nc(COc4ccc(C56CC7CC(CC(C7)C5)C6)cc4)[nH]c3c2)o1`: half-maximal inhibition in data set [1] (IC50) required 11.4 µM.
Still for that read-out and setting: the value for `O=C(Nc1ccccc1)c1ccc2[nH]c(COc3ccc(C45CC6CC(CC(C6)C4)C5)cc3)nc2c1` was greater than 50 µM.
In the case of `COc1cc(O)c(CC=C(C)C)c(O)c1C(=O)/C=C/c1ccc(O)cc1`, in data set [14], the inhibition result was “Active”.
Compound `O=C(c1ccc2[nH]c(COc3ccc(C45CC6CC(CC(C6)C4)C5)cc3)nc2c1)N1CCCCC1` returned an IC50 in data set [1] of 27.5 µM.
In [1], `Cc1ccoc1CNC(=O)c1ccc2nc(COc3ccc(C45CC6CC(CC(C6)C4)C5)cc3)[nH]c2c1` returned a 50% inhibitory concentration (IC50) of 25.4 µM.
The same measure, in the same setting: next, `O=C(NCc1ccco1)c1ccc2nc(COc3ccccc3)[nH]c2c1`: greater than 50 µM.
Turning to `CC(C)c1cccc(C(C)C)c1NC(=O)c1ccc2nc(COc3ccc(C45CC6CC(CC(C6)C4)C5)cc3)[nH]c2c1`, the IC50 in data set [1] was greater than 50 µM.
Same read-out and setting: next, `O=C(NCc1ccccc1)c1ccc2nc(COc3ccc(C45CC6CC(CC(C6)C4)C5)cc3)[nH]c2c1`: greater than 50 µM; `CC(C)NC(=O)c1ccc2nc(COc3ccc(C45CC6CC(CC(C6)C4)C5)cc3)[nH]c2c1`: 20 µM; `CN(C)C(=O)c1ccc2nc(COc3ccc(C45CC6CC(CC(C6)C4)C5)cc3)[nH]c2c1`: greater than 50 µM.
Same read-out and setting: the value for `O=C(NCc1ccco1)c1ccc2nc(COc3ccc(-c4ccccc4)cc3)[nH]c2c1` was greater than 50 µM; that for `O=C(NC[C@@H]1CCCO1)c1ccc2nc(COc3ccc(C45CC6CC(CC(C6)C4)C5)cc3)[nH]c2c1` was 9.5 µM.
Still for that read-out and setting: the value for `O=C(NCc1cccs1)c1ccc2[nH]c(COc3ccc(C45CC6CC(CC(C6)C4)C5)cc3)nc2c1` was greater than 50 µM; that for `O=C(NC[C@H]1CCCO1)c1ccc2nc(COc3ccc(C45CC6CC(CC(C6)C4)C5)cc3)[nH]c2c1` was 8.7 µM.
In [1], `O=C(c1ccc2[nH]c(COc3ccc(C45CC6CC(CC(C6)C4)C5)cc3)nc2c1)N1CCCC1` gave an IC50 of 11.3 µM.
For the compound `O=C(NCc1ccco1)c1ccc2[nH]c(COc3ccc(C45CC6CC(CC(C6)C4)C5)cc3)nc2c1`, the Activity in data set [2] turned out to be 0.94%; in data set [3], 3.16%; in data set [4], 4.1%; in data set [5] it was 21.2 mg/dL; in data set [15], 43.2 g; in data set [16], 42.3 g. Also, the Activity in data set [17] is 40.8 g; in data set [18], 38.9 g; in [19], 35.1 g; in [20], greater than 50 µM; in [11], 43.6 mg/dL; in data set [12], 41.8 mg/dL. In [13], the Activity was determined as 73.2 mg/dL. Further, the IC50 in data set [1] was 4.4 µM. Moreover, the residual activity in data set [21] came to 80.9%; in data set [22], 69.5%; in data set [23] it was 53%; in data set [24] it was 45%.
For the compound `CC(C)(C)c1ccc(OCc2nc3cc(C(=O)NCc4ccco4)ccc3[nH]2)cc1`, 9 µM corresponded to half-maximal inhibition in data set [1] (IC50).
For the compound `O=C(NCc1ccccn1)c1ccc2[nH]c(COc3ccc(C45CC6CC(CC(C6)C4)C5)cc3)nc2c1`, the IC50 in [1] worked out at 20 µM.

The IC50 is the concentration needed to halve the response being measured. The residual activity is the share of the control activity or signal that is left under treatment.
